# Measurements from PubChem BioAssay AID602403 (The Scripps Research Institute Molecular Screening Center, 2012).
# Active and inactive are the calls of the source.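 Rule for the calls: active = inhibition of the enzyme-probe labelling of at least 50% at one fixed dose; inactive = inhibition below 50%.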
# Molecular target: Diacylglycerol lipase-alpha (Mus musculus) (UniProt Q6WQJ1)
# Experiment: mouse DAGLa inhibition, late-stage follow-up, selectivity assay for DAGLb inhibitor project, biochemical, gel-based competitive ABPP, recombinant, fluorescence (AID 602403)
# Details: HEK293T membrane mouse DAGLa, at 0.4 µM, active compounds read high
# Method in brief: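 Material: membrane proteome of 293T HEK cells transiently overexpressing mouse DAGLa; Also added: HT-01 probe, 1 µM; Read-out: percent inhibition from band integrated optical density versus DMSO control; Benchmarks: high control DMSO without compound, low control blank-gel background; Measured by: in-gel fluorescence after SDS-PAGE; Schedule: 30 min compound plus 30 min probe, 37 °C.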
# Sequence of Diacylglycerol lipase-alpha (Mus musculus) (Q6WQJ1 whole entry, looked up): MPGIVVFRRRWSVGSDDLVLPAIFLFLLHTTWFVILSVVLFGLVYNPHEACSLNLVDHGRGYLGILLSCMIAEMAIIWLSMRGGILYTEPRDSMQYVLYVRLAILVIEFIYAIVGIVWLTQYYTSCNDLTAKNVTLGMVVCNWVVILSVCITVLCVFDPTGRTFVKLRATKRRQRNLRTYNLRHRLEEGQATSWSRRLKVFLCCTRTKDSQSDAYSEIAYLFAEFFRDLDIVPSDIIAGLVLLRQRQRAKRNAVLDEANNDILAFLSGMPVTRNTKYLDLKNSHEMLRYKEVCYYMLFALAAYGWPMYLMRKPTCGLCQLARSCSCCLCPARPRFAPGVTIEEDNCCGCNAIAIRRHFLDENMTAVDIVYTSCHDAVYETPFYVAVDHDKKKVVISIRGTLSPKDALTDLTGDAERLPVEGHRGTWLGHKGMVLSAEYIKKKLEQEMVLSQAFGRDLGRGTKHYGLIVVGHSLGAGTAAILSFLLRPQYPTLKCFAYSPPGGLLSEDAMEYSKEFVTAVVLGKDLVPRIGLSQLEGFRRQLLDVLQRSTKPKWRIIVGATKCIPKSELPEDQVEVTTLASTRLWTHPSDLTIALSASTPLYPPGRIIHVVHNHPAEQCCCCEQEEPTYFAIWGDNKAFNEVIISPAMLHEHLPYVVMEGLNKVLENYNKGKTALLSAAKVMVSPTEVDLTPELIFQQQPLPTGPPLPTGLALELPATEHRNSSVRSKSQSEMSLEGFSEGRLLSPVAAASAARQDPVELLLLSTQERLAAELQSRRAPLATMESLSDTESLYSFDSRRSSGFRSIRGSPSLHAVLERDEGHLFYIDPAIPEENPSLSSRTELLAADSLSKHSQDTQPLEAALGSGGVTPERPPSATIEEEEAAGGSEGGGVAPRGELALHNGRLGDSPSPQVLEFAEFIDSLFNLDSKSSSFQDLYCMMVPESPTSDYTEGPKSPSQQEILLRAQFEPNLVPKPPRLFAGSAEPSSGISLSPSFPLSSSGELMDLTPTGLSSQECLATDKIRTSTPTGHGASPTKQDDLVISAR
row,Structure (SMILES),inhibition
1,COc1ccc(-c2ccc(-c3cn(C(=O)N4CCCCC4c4ccccc4)nn3)cc2)cc1 (stereo not drawn),0% (inactive)
2,COc1ccccc1-c1ccc(-c2cn(C(=O)N3CCCCC3Cc3ccccc3)nn2)cc1 (stereo not drawn),40% (inactive)
3,O=C(N1CCCCC1Cc1ccccc1)n1cc(-c2ccc(OC(F)(F)F)cc2)nn1 (stereo not drawn),50% (active)
